S1P1 ag pot: S1P1 agonists and agonism potentiators, primary screen, cell-based, primary and confirmation screens, CRE-bla reporter; Sphingosine 1-phosphate receptor 1 (Homo sapiens), P21453; S1P1 CRE-bla cells, forskolin, beta-lactamase FRET, potentiator mode; S1P1 agonist co-added at EC20, 2 nM; 100% = saturating reference agonist, 0% = basal; activation, % at 9.5 µM; 56,000 compounds, 0.57% hits;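 active means activation above a cutoff set at the mean activation of all tested compounds plus 3 SD, cut at about 54% in these data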;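 further: forskolin at 4 µM as EC80 and the EC20 agonist is SEW2871; 100% = SEW2871 at its EC100 plus forskolin at EC80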
Target sequence (P21453 whole entry, looked up): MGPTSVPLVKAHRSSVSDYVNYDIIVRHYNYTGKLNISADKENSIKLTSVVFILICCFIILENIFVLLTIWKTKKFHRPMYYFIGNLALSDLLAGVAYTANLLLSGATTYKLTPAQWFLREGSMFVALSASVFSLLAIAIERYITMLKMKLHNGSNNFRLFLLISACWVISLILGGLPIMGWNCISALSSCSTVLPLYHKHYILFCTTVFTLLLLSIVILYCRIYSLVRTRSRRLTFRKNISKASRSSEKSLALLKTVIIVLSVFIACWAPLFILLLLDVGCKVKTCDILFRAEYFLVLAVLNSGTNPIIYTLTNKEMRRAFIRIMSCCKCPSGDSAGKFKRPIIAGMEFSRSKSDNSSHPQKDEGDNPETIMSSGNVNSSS
S1P3 agonist: human S1P3 receptor agonists, primary screen, cell-based, primary and confirmation, NFAT-BLA reporter. S1P3 NFAT-BLA reporter cells, agonism, FRET ratio; relative to 1 µM S1P, basal subtracted. activation, % at 4.5 µM. 60,000 compounds, 0.1% hits;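 active means activation above the screen-wide mean plus 3 SD, cut at about 4.5% in these data, passing the limit was not always enough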
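material = human S1P3 NFAT-BLA reporter CHO cells | schedule = 4 h compound at 37 °C, 2 h substrate at RT | measured by = fluorescent BLA substrate, ex 405 nm, em 460/535 nm ratio | controls = 1 µM S1P reference | replication = primary once, confirmation triplicate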
HTR1E antagonist: 5-HT1E receptor antagonists, primary screen, cell-based, HTS; CHO 5-HT1E Ga15 NFAT-bla reporter, FRET, antagonist; inhibition, % at 6 µM; 65,000 compounds, 0.99% hits; AID 571, 2007;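 active means inhibition above a set limit, the mean inhibition across every tested compound plus 3 SD, cut at about 29% in these data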;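 further: signal is the 460 over 535 nm emission ratio of beta-lactamase substrate; 0% = agonist plus DMSO wells and 100% = wells without agonist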
5-HT1A blocker: human 5-HT1a receptor antagonists, primary screen, cell-based, CHO, Ga15 NFAT-bla reporter; 5-hydroxytryptamine receptor 1A (Homo sapiens), P08908; inhibition, % at 10 µM; CHO 5-HT1a Ga15 NFAT-bla reporter, antagonist mode; AID 612, 2007; 62,000 compounds, 0.68% hits;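 active means inhibition above the mean of all tested compounds plus 3 SD, cut at about 43% in these data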;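 further: receptor stimulated by 5-CT agonist at 100 nM near EC80; beta-lactamase reporter measured by ratiometric fluorescence of a cleavable substrate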
HTR1A agonist: human 5-HT1a receptor agonists, primary screen, cell-based, CHO, Ga15 NFAT-bla reporter. activation, % at 10 µM. 5-hydroxytryptamine receptor 1A (Homo sapiens), P08908. CHO 5-HT1a Ga15 NFAT-bla reporter, FRET ratio; 0% basal, 100% maximal reference agonist. 65,000 compounds, 0.56% hits;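 active means activation above the screen-wide mean activation plus 3 SD, cut at about 19% in these data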;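 further: 0% = DMSO wells and 100% = 5-CT at EC100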
5HT1E ag: 5-HT1E receptor agonists, primary screen, cell-based, HTS; AID 574, 2007; 65,000 compounds, 0.69% hits; CHO 5-HT1E Ga15 NFAT-bla reporter, FRET; 0% DMSO wells, 100% control agonist wells; activation, % at 6 µM;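 active means activation above a set limit, the screen-wide mean activation plus 3 SD, cut at about 8.5% in these data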;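 further: 100% = positive control agonist at 1 µM giving full maximal response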
Numbers without * were called inactive; nt = no result given. The list is not random: actives were taken first. Their share in the collection is about 3%.

SMILES | S1P1 ag pot | S1P3 agonist | HTR1E antagonist | 5-HT1A blocker | HTR1A agonist | 5HT1E ag
CC(=O)NC(CCS(C)(=O)=O)C(=O)Nc1cc(Cl)ccc1Cl (configuration not stated) | 12 | 0 | -5 | 9 | 120* | 0
Cc1ccc(C)c(S(=O)(=O)Nc2ccc3scnc3c2)c1 | nt | -1 | 10 | 20 | -2 | 0
COc1ccc(-c2nnc3n2N=C(c2cccc(Br)c2)CS3)cc1OC | -34 | -1 | 19 | -7 | 2 | 0
N=c1c(C(=O)NC2CCCC2)cc2c(=O)n3ccccc3nc2n1CCN1CCOCC1 | nt | nt | -5 | 11 | 2 | 18*
Cc1nc(N2CCN(C)CC2)[nH]c(=O)c1Cc1cccc2ccccc12 | -4 | 0 | 10 | 1 | -6 | 1
CCC(=O)N1CCc2cc(OC)c(OC)cc2C1COc1ccc(C(=O)OC)cc1 (configuration not stated) | nt | nt | 37* | 18 | 1 | -1
CCOC(=O)c1cnc2c(OC)cccc2c1N1CCN(c2ccccc2OC)CC1 | -22 | -2 | 2 | 38 | 2 | 9.1*
CCc1nnc(NC(=O)CSc2nnc(CNc3ccc(Cl)cc3)o2)s1 | 1 | -1 | 5 | 2 | -3 | 0
CC1(C)CC(=O)CC(C)(C)N1OC(=O)c1ccccn1 | 2 | -1 | -4 | 0 | -2 | -1
O=C(Oc1ccc(-c2nnco2)cc1)N(c1ccccc1)c1ccccc1 | nt | 16* | 1 | 3 | -2 | 0
CCOc1cccc(-c2nnc3sc(-c4cc(OC)c(OC)cc4OC)nn23)c1 | -2 | -2 | -6 | -2 | -5 | 2
C=C(C)c1nc(N)nc(N)n1 | -5 | 0 | 2 | 12 | 32* | 0
CCC(=O)Nc1cc(C)c(NC(=O)c2ccccc2OC)cn1 | 0 | 0 | -2 | -16 | -2 | 14*
COc1cc2c(cc1OC)-c1cc(N3CCCCCC3)nc(=O)n1CC2 | -78 | 2 | 41* | 8 | 1 | 1
CC(C)C(CO)NC(=O)CC(=O)NC(CO)C(C)C (configuration not stated) | -6 | 0 | -1 | -4 | -1 | 0
CC(=O)c1ccc(OCC(O)CN2CCN(CCO)CC2)cc1 (configuration not stated) | 2 | -1 | 8 | -3 | 1 | 1
CCOC(=O)CC(/C(C)=N\O)c1ccccc1 (configuration not stated) | 1 | -1 | 7 | 17 | -2 | 40*
O=C(Oc1c(CN2CCOCC2)cc(Cl)c2cccnc12)c1ccc(F)cc1 | -8 | -1 | 37* | 17 | -1 | 2
OC(CNCCc1ccc(Cl)cc1)COCc1ccco1 (configuration not stated) | 3 | 0 | 4 | 4 | 0 | 9.5*
O=C(COc1cccc(-n2cnnn2)c1)N1CCOCC1 | -1 | 0 | -7 | -6 | 0 | 0
CCN(C(=O)c1cccc(F)c1)c1ccccc1C | nt | nt | 4 | 15 | -1 | 1
O=C(NC1CCCCC1)C(c1ccco1)N(Cc1ccco1)C(=O)c1ccco1 (configuration not stated) | 9 | -1 | -5 | 49* | 1 | -1
COc1cccc(OCCN2CCN(c3ncnc4c3cnn4-c3ccccc3)CC2)c1 | -1 | -4 | -10 | nt | 6 | 0
O=C(NCCN1CCN(Cc2ccccc2)CC1)C1c2ccccc2C(=O)N2CCc3ccccc3C12 (configuration not stated) | 13 | -1 | 10 | 59* | -1 | 2
C/C(N)=C(/C#N)C(=O)CSc1nnc(Nc2c(C)cccc2C)s1 | -14 | 0 | -3 | 3 | -1 | -1
SMILES | S1P1 ag pot | S1P3 agonist | HTR1E antagonist | 5-HT1A blocker | HTR1A agonist | 5HT1E ag
N#Cc1sc2nc3c(c(-c4ccco4)c2c1N)CCCC3 | -71 | -1 | 31* | -20 | -2 | 1
O=C(Cn1nnc(-c2ccncc2)n1)N(C1CCCCC1)C1CCCCC1 | 15 | -1 | 11 | 7 | 0 | 5
O=C(CN1C(=O)CNC1=O)Nc1cccc(C(F)(F)F)c1 | -6 | 0 | 1 | 2 | -1 | 1
O=C(NCc1ccc2c(c1)OCO2)C1CCN(Cc2cnn(-c3ccccc3)c2-n2cccc2)CC1 | nt | nt | 0 | -4 | 0 | 12*
Cc1cccc(N2C(N)=C(C#N)C(C#N)(C#N)C2c2ccccc2)c1 (configuration not stated) | -25 | 1 | 42* | 6 | -1 | 1
Cc1c(C(=O)c2no[n+]([O-])c2C(=O)c2cnn(C)c2C)cnn1C | -22 | 0 | 10 | 46* | -1 | -1
O=C(CSc1c[nH]c2ccccc12)N1CCOCC1 | nt | nt | 3 | -5 | 3 | 1
CCCNC(=O)c1c(N)n(-c2ccc3c(c2)OCO3)c2nc3ccccc3nc12 | 8 | 0 | -9 | 6 | 3 | 1
Cc1cc(C(=O)NCc2cccnc2)cs1 | 3 | -2 | 9 | 0 | 31* | 0
COC(=O)c1sccc1NC(=O)c1ccc(Br)o1 | -30 | -1 | 20 | 1 | -1 | 0
COc1cc2c(cc1OC)-c1cc(OCc3cccnc3)nc(=O)n1CC2 | -19 | 0 | 24 | 0 | 1 | 0
Cc1ccc(C(=O)CSC2=C(C#N)C(c3ccco3)C3=C(CC(C)(C)CC3=O)N2)cc1 (configuration not stated) | 11 | -1 | 10 | -3 | -3 | 2
CC1(C)Cc2c(C#N)c(NCCc3ccccc3)nc(-c3ccco3)c2CO1 | -21 | 12 | -53 | nt | 49* | 9.1*
CN(C)C=Nc1ncc2c([nH]c3ccccc32)c1C#N | 4 | 0 | -2 | 7 | -4 | 0

Bioassay records as filed in PubChem BioAssay.
